Active and inactive are the calls of the source. No cut-off for these calls is given here.
Columns and labels:
Shh Light II [1] = test: Cell cycle arrest in mouse Shh Light2 cells assessed as accumulation at G0/G1 phase at 10 uM after 30 to 48 hrs by propidium iodide staining-based flow cytometry (reference value: 86.2%); assay type: functional
Shh Light II [2] = test: Cell cycle arrest in mouse Shh Light2 cells assessed as accumulation at S phase at 10 uM after 30 to 48 hrs by propidium iodide staining-based flow cytometry (reference value: 3.6%); assay type: functional
Shh Light II [3] = test: Cell cycle arrest in mouse Shh Light2 cells assessed as accumulation at G2/M phase at 10 uM after 30 to 48 hrs by propidium iodide staining-based flow cytometry (reference value: 6.7%); assay type: functional
Shh Light II [4] = test: Cell cycle arrest in mouse Shh Light2 cells assessed as accumulation at subG0 phase at 10 uM after 30 to 48 hrs by propidium iodide staining-based flow cytometry (reference value: 3.4%); assay type: functional
[5] = molecular target: T1, Zinc finger protein GLI1 (Homo sapiens) (UniProt P08151); test: Inhibition of Gli1 (unknown origin) expression in mouse Shh Light2 cells at 100 uM by Western blot analysis; assay type: cell-based
T1 sequence (whole entry): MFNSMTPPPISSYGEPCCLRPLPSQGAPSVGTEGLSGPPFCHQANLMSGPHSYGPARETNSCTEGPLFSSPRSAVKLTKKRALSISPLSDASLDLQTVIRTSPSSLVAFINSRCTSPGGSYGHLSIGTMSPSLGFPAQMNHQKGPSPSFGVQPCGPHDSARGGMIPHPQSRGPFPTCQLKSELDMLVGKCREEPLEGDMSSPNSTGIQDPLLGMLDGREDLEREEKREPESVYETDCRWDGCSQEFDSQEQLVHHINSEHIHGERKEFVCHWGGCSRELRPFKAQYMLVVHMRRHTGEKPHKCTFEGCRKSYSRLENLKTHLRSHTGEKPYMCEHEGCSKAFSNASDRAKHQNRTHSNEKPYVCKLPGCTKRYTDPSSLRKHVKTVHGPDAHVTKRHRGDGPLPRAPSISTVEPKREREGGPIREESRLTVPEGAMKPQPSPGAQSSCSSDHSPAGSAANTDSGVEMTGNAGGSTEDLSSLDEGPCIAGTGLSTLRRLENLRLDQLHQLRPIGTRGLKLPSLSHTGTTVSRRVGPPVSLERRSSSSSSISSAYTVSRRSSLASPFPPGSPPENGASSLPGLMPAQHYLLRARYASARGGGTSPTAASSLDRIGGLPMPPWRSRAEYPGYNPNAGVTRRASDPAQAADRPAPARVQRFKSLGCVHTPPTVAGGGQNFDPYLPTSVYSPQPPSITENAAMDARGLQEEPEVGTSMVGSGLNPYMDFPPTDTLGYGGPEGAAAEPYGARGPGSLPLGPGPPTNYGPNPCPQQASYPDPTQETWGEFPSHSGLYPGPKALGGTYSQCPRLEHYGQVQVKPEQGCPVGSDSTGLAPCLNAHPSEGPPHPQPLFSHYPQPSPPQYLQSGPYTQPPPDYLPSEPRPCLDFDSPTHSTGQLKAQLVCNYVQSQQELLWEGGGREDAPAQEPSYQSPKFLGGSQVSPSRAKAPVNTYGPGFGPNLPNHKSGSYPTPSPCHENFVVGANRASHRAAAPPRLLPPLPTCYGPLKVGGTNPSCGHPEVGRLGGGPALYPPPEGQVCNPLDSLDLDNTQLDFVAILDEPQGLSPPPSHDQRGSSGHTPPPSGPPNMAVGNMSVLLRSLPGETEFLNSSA
In short: (§1)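 Gli1 protein immunoblotted in Shh-N-stimulated Shh-LIGHT2 cells after treatment with varying doses or 100 µM compound; GAPDH loading control; Shh-N-stimulated DMSO-treated cells as control; cyclopamine 10 µM positive control.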

[6] = molecular target: T1, Zinc finger protein GLI1 (Homo sapiens); test: Inhibition of Shh-N-induced Gli1 (unknown origin) expressed in mouse Shh Light2 cells assessed as Gli1-mediated mediated transcription at 50 uM incubated for 30 hrs by firefly luciferase assay; assay type: cell-based
In short: (§2)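 Shh-LIGHT2 cells (NIH-3T3 clone stably carrying Gli-dependent firefly and constitutive Renilla luciferase) treated 30 h with graded compound concentrations in Shh-N conditioned medium; firefly luminescence read as percent inhibition versus Shh-N-stimulated DMSO control. Cyclopamine 10 µM positive control. Three independent experiments in triplicate, mean ± SD.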

Shh Light II [7] = test: Effect on SuFu expression in mouse Shh Light2 cells at 75 to 100 uM after 24 hrs by Western blot analysis; assay type: functional, cell-based
Shh Light II [8] = test: Effect on SHH expression in mouse Shh Light2 cells at 75 to 100 uM after 24 hrs by Western blot analysis; assay type: functional, cell-based
Shh Light II [9] = test: Cell cycle arrest in mouse Shh Light2 cells assessed as accumulation at G0/G1 phase at 100 uM after 30 to 48 hrs by propidium iodide staining-based flow cytometry (reference value: 86.2%); assay type: functional
Shh Light II [10] = test: Cell cycle arrest in mouse Shh Light2 cells assessed as accumulation at subG0 phase at 30 uM after 30 to 48 hrs by propidium iodide staining-based flow cytometry (reference value: 3.4%); assay type: functional
Shh Light II [11] = test: Cell cycle arrest in mouse Shh Light2 cells assessed as accumulation at G2/M phase at 100 uM after 30 to 48 hrs by propidium iodide staining-based flow cytometry (reference value: 6.7%); assay type: functional
Shh Light II [12] = test: Cell cycle arrest in mouse Shh Light2 cells assessed as accumulation at subG0 phase at 100 uM after 30 to 48 hrs by propidium iodide staining-based flow cytometry (reference value: 3.4%); assay type: functional
Shh Light II [13] = test: Effect on Smo expression in mouse Shh Light2 cells at 75 to 100 uM after 24 hrs by Western blot analysis; assay type: functional, cell-based
[14] = molecular target: T1, Zinc finger protein GLI1 (Homo sapiens); test: Inhibition of Gli1 (unknown origin) expression in mouse Shh Light2 cells at 1 to 100 uM by Western blot analysis; assay type: cell-based; in short: as §1
Shh Light II [15] = test: Effect on Ptch1 expression in mouse Shh Light2 cells at 75 to 100 uM after 24 hrs by Western blot analysis; assay type: functional, cell-based
Shh Light II [16] = test: Cytotoxicity against mouse Shh Light2 cells up to 150 uM after 40 hrs by MTT assay; assay type: cell-based
In short: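 MTT viability in Shh-LIGHT2 cells (NIH-3T3 clone with Gli-dependent firefly and constitutive Renilla luciferase reporters) after 40 h exposure to doses up to 150 μM, under the same conditions as the Hh reporter assay.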

Shh Light II [17] = test: Cell cycle arrest in mouse Shh Light2 cells assessed as accumulation at G0/G1 phase at 30 uM after 30 to 48 hrs by propidium iodide staining-based flow cytometry (reference value: 86.2%); assay type: functional
Shh Light II [18] = test: Cell cycle arrest in mouse Shh Light2 cells assessed as accumulation at S phase at 100 uM after 30 to 48 hrs by propidium iodide staining-based flow cytometry (reference value: 3.6%); assay type: functional
Shh Light II [19] = test: Cell cycle arrest in mouse Shh Light2 cells assessed as accumulation at S phase at 30 uM after 30 to 48 hrs by propidium iodide staining-based flow cytometry (reference value: 3.6%); assay type: functional
Shh Light II [20] = test: Cell cycle arrest in mouse Shh Light2 cells assessed as accumulation at G2/M phase at 30 uM after 30 to 48 hrs by propidium iodide staining-based flow cytometry (reference value: 6.7%); assay type: functional
[21] = molecular target: T1, Zinc finger protein GLI1 (Homo sapiens); test: Inhibition of Shh-N-induced Gli1 (unknown origin) expressed in mouse Shh Light2 cells assessed as Gli1-mediated mediated transcription up to 50 uM incubated for 30 hrs by firefly luciferase assay; assay type: cell-based; in short: as §2
Mus musculus = species: Mus musculus; settings: 0.5 to 50 uM
Shh Light II [22] = test: Effect on Ptch1 expression in mouse Shh Light2 cells at 25 to 50 uM after 24 hrs by Western blot analysis; assay type: functional, cell-based
Shh Light II [23] = test: Effect on SHH expression in mouse Shh Light2 cells at 25 to 50 uM after 24 hrs by Western blot analysis; assay type: functional, cell-based
In short: (§3)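 Shh-LIGHT2 cells treated 24 h, then SHH and SuFu protein levels assessed by western blotting.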

Shh Light II [24] = test: Effect on SuFu expression in mouse Shh Light2 cells at 25 to 50 uM after 24 hrs by Western blot analysis; assay type: functional, cell-based; in short: as §3

Compound `CC1=C2C[C@H]3[C@@H](CC=C4C[C@@H](O)CC[C@@]43C)[C@@H]2CC[C@]12O[C@@H]1C[C@H](C)CN[C@H]1[C@H]2C` [CYCLOPAMINE] has an Activity (Shh Light II [1]) of 84.1%, an Activity (Shh Light II [2]) of 4.7% and an Activity (Shh Light II [3]) of 7.7%. It also gave an Activity (Shh Light II [4]) of 3.2%.

With `O=C(O)C1CCCCNN1` (configuration not stated) the inhibition [5] was “inactive” and the inhibition [6] was “inactive”.

In the case of `O=C(O)C1CCCNN1` (configuration not stated), the Activity (Shh Light II [7]) is reported as “inactive”, the Activity (Shh Light II [8]) is reported as “inactive” and the Activity (Shh Light II [9]) is reported as 81.3%. It also gave an Activity (Shh Light II [10]) of 4.7%, an inhibition [6] of less than 50% and an Activity (Shh Light II [11]) of 8.3%. For the same compound, the Activity (Shh Light II [12]) was 5.2%, the Activity (Shh Light II [13]) was “inactive” and the inhibition [14] was “Dose-dependent effect”. The Activity (Shh Light II [15]) was “inactive”, the Activity (Shh Light II [16]) was “Non-Toxic” and the Activity (Shh Light II [17]) was 82.9%. The Activity (Shh Light II [18]) was 4.9%, the Activity (Shh Light II [19]) was 4.4% and the Activity (Shh Light II [20]) was 7.8%.

For `O=C(O)C1CCCCN1` (configuration not stated), the inhibition [21] was “inactive” and the inhibition [14] was “inactive”.

In the case of `CN(C)C(=O)C1CCCNN1` (configuration not stated), the inhibition (Mus musculus) is reported as “inactive”, the Activity (Shh Light II [22]) is reported as “inactive” and the Activity (Shh Light II [23]) is reported as “inactive”. For the same compound, the Activity (Shh Light II [24]) was “inactive” and the Activity (Shh Light II [16]) was “Non-Toxic”.

In the case of `NC(=O)C1CCCNN1` (configuration not stated), the inhibition (Mus musculus) is reported as “inactive”, the Activity (Shh Light II [22]) is reported as “inactive” and the Activity (Shh Light II [23]) is reported as “inactive”. For the same compound, the Activity (Shh Light II [24]) was “inactive” and the Activity (Shh Light II [16]) was “Non-Toxic”.

With `COC(=O)C1CCCNN1` (configuration not stated) the inhibition [5] was “inactive” and the inhibition [6] was “inactive”.

In the case of `COC(=O)C1CCCCNN1` (configuration not stated), the inhibition [5] is reported as “inactive” and the inhibition [6] is reported as “inactive”.
